# High-throughput results: PubChem, Broad Institute
# HIF activator – HIF pathway transcriptional activation. AID 1910. U2OS HRE-luciferase reporter, luminescence; normalized: DMSO 0%, desferrioxamine 100%. 300,000 compounds, 0.32% hits. activation, % at 7.5 µM (by protocol);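 active means mean activation of at least 10% of the iron chelator positive control signal, with at least half of replicates also reaching 10%; inconclusive means mean and replicate majority disagree about reaching 10%; inactive means mean and most replicates under 10%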
# T cruzi repl – T. cruzi replication inhibition; T. cruzi beta-gal in NIH3T3, luminescence, 90 h; inhibition, % (no concentration beside the values); 300,000 compounds, 1.4% hits;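 active means mean inhibition across valid replicates above about 55%, limit read from the data; inconclusive means mean below that limit but half or more replicates reach it; inactive means mean below it, under half of replicates reach it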;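 further: signal also drops with host cell toxicity which is not excluded here; 0% = plate median of DMSO wells and 100% = zero luminescence signal; higher percent means less beta-gal luminescence so fewer parasites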
#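 compound dosing = single 50 nL compound addition per well in DMSO | material = NIH/3T3 host cells with β-galactosidase reporter T. cruzi | input = 5,000 host fibroblasts per well | timing = ≥90 h infection period, 3 h prior cell attachment | read-out basis = percent inhibition of parasite-derived β-gal signal | detection = GalScreen β-gal luminescence, detergent lysis, 60 min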
# HSF1 activator – increases HSF-1 driven luciferase reporter signal. activation, % at 9 µM. 300,000 compounds, 1.7% hits. NIH3T3-HGL HSF-1 luciferase reporter, MG132, 8 h; 100% = twice DMSO control signal. AID 504408;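 active means mean replicate activation of at least 50% with a set share of replicates each reaching 50%; inconclusive means only one of those two conditions met; inactive means mean below 50% and too few replicates reaching it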;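 further: 0% = median of the neutral control wells and 100% = twice that signal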
# Calb FLC – affects C. albicans growth with fluconazole; 300,000 compounds, 0.57% hits; growth inhibition, % (no concentration beside the values); AID 1979; C. albicans CaCi-2 (fluconazole-resistant clinical isolate) + fluconazole, Alamar Blue growth, 48 h;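 active means growth inhibition above about 58% in most replicates, limit read from the data, passing the limit was not always enough; inconclusive means exactly half the replicates above a set limit; inactive means most replicates below a set limit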;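 further: all wells also contain fluconazole at 8 µg/ml as a sub-toxic cotreatment; 0% = median of DMSO wells and 100% = median of geldanamycin control wells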
# HSF1 inh – HSF1 inhibition; NIH3T3-HGL HSE-luciferase, MG132-induced, luminescence 8 h; stronger effect = lower value; activity change, negative = inhibition, % at 7.5 µM (by protocol); 300,000 compounds, 0.77% hits;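 active means more than half of replicate wells show activity change below -50%, luminescence cut by over half; inconclusive means some wells, but at most half, below -50%; inactive means no replicate well below -50%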;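 further: luciferase reports HSF-1 transcriptional activity via heat shock element; 0% = median of DMSO wells and -100% = zero luminescence signal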
# * hit, by the source's call; ? = inconclusive; · = no result given. An excerpt weighted towards active compounds, which were near 4.4% of everything screened.
SMILES,HIF activator,T cruzi repl,HSF1 activator,Calb FLC,HSF1 inh
O=C1/C(=C/c2ccccc2[N+](=O)[O-])COc2ccccc21,-4,5,141*,?,110
O=C1NCCN1CCNS(=O)(=O)c1cc(C(F)(F)F)cc(C(F)(F)F)c1,0,-4,-17,?,1
O=C(Nc1cccc(NC(=O)c2ccc([N+](=O)[O-])o2)c1)c1ccco1,0,21,93*,-6,66
CCN(CC)c1ccc(S(=O)(=O)N2CCOCC2)cc1NC(=O)CSc1nnc(N)s1,-9,10,22,-2,9
CCN(CCNC(=O)c1ccc(CSc2nc3ccncc3[nH]2)cc1)c1ccccc1,0,11,-5,-3,-6
Cc1ccc(C(=O)N/N=C\c2cccs2)cn1,1,1,-8,-10,-5
Cc1cc(C)c(C#N)c(SCc2ccccc2[N+](=O)[O-])n1,0,-7,25,1,6
Cc1cc(Cl)ccc1NNC(=O)c1c(C)noc1C,0,-13,-3,82*,-2
Cc1cccn2c(=O)c3cc(S(=O)(=O)c4ccc(F)cc4)c(=N)n(Cc4ccco4)c3nc12,4,6,98*,1,50
CC(Nc1nc(N2CCCCC2)nc2ccccc12)c1ccccc1 (stereo unspecified),-2,64*,3,39,-1
C=CCSc1n[nH]c(-c2ccc(OCCCC)cc2)n1,2,25,66*,?,35
NC(=O)NOCc1ccc(Cl)cc1Cl,0,-8,-3,-7,-8
Cc1ccc(/C=N/NC(=O)c2cccc(S(=O)(=O)Nc3ccccc3Cl)c2)o1,-1,-5,66*,3,9
O=C1c2cccc3cc([N+](=O)[O-])cc(c23)C(=O)N1c1ccccc1O,0,58*,7,46,-2
CNC(=O)[C@@H]1C[C@H]1[C@@H](NC(=O)OCc1ccccc1)c1ccccc1,-2,-5,6,17,8
O=C(Oc1ccc(Cl)c2cccnc12)c1ccco1,0,-11,-10,-4,-6
O=C1Nc2ccccc2S/C1=C/NCc1ccccc1Cl,0,5,13,10,-4
O=C(O)CN1C(=O)/C(=C\c2cccc(OCc3ccccc3F)c2)SC1=S,0,2,58*,-1,20
COc1cccc(NC(=O)c2cc3ccccc3o/c2=N\O)c1,-2,-15,?,-4,44
COc1ccc(NC(=S)NC(NC(=O)c2cccc3ccccc23)C(Cl)(Cl)Cl)c([N+](=O)[O-])c1 (stereo unspecified),0,68*,17,-5,13
Cc1c(C(=O)OC(C)CCN(C)C)oc2ccccc12 (stereo unspecified),1,57*,38,-15,29
COc1cccc(NC(=O)CN(C)CC(=O)Nc2ccc(C)cc2Cl)c1,0,-4,-15,14,-2
CC(CCc1ccccc1)NC(=O)COC(=O)c1ccc(S(C)(=O)=O)c([N+](=O)[O-])c1 (stereo unspecified),2,46,-78,-24,-79*
Cc1cccc(C(=O)NC2CCN(C(=O)Nc3ccc(F)cc3)CC2)c1,-2,-11,-63,2,-54*
COc1ccc(CNc2oc(COc3ccc(Cl)cc3)nc2C#N)cc1,-1,66*,16,-3,10
SMILES,HIF activator,T cruzi repl,HSF1 activator,Calb FLC,HSF1 inh
Cn1nnc(NC(=S)NC(=O)c2cc(Cl)ccc2Cl)n1,-1,-21,3,3,9
CN(Cc1ccccc1)C(=O)c1cc(-c2ccc(Br)cc2)on1,2,0,62*,-12,18
Cc1cc(C(=O)C[N+]2(C)CCOCC2)c(C)n1-c1ccc(Br)cc1,0,9,2,-36,3
O=C(c1cccc(C(F)(F)F)c1)C1CCCN(Cc2ccc(OCCO)cc2)C1 (stereo unspecified),0,63*,0,-20,1
COc1ccc2c(c1)c(C(=O)CN1CCc3ccccc3C1)c(C)n2C,44*,?,0,-5,-8
O=C(CCNc1ccc(Br)cc1)c1cccc([N+](=O)[O-])c1,-48,1,66*,-3,32
N#C/C(=C\c1ccccn1)c1ccccn1,1,22,-66,10,-60*
Cc1cccc(N2CCN(c3ccc4cc(S(=O)(=O)N5CCCCC5)ccc4n3)CC2)c1C,0,-25,-1,-13,-2
N#Cc1ccc(CN(c2ccncc2)S(=O)(=O)c2ccccc2)cc1,-1,-2,-21,3,-6
O=C(c1cccc(C(F)(F)F)c1)C1CCCN(C(=O)Cn2cncn2)C1 (stereo unspecified),11*,-9,-5,21,-2
O=C1CC(c2ccccc2)CC(O)=C1C=Nc1ccccc1 (stereo unspecified),1,-28,119*,-21,68
O=c1ccc(Cc2ccccn2)n[nH]1,-1,-4,-20,-2,-9
Cc1occc1C(=O)N/N=C/c1ccc(OCc2ccccc2)cc1,3,-15,53*,1,26
CCc1ccc(CN(C(=O)COc2c(C)cccc2C)C2CCS(=O)(=O)C2)cc1 (stereo unspecified),0,5,21,34,7
CCCCOc1ccc(/C=N/Nc2cc(N3CCOCC3)nc(C)n2)cc1,-39,56*,-3,33,-8
CC(NC(=O)C1CCN(S(=O)(=O)c2cccc3nonc23)CC1)c1ccccc1 (stereo unspecified),1,3,15,16,4
O=C(Cn1cccc1C(=O)c1ccccc1)NCc1cccs1,0,-1,-2,-8,1
CCOc1ccc(N(CC(=O)NCCc2ccccc2)C(=O)c2csnn2)cc1,1,0,21,-12,0
O=C(Nc1nc2ccccc2n1Cc1ccccc1)c1ccc(COc2ccccc2[N+](=O)[O-])o1,0,68*,5,-25,-2
O=C(Cc1ccccc1F)Nc1nc(-c2cccs2)cs1,4,0,66*,-5,52
Cc1cccc(NC(=O)Cn2c(=O)oc3ccccc32)c1,-2,3,1,-22,2
Cc1c(Cl)c(C(=O)NNC(=S)Nc2ccc(F)cc2)nn1C,1,-5,59*,-28,41
Cc1cc(Nc2cccc(Cl)c2Cl)n2ncnc2n1,-22,-3,25,116*,0
COc1ccc(Cl)cc1S(=O)(=O)N1CCCC(C(=O)NCc2ccncc2)C1 (stereo unspecified),0,5,2,2,-6
COc1ccc(C(NC(=O)c2cccnc2)c2cc(Cl)c3cccnc3c2O)cc1OC (stereo unspecified),12*,?,-6,7,-10
O=C(NCC1COCCO1)c1ccc2nc(Cc3cccc(Cl)c3)oc2c1 (stereo unspecified),1,4,8,11,16
CC(C)=CCCC(C)CN(C)CCc1ccccn1 (stereo unspecified),0,63*,2,9,-10
CC1CN(CCOCCSc2ccccc2)CC(C)O1 (stereo unspecified),0,51,-9,-7,-9
